For one assay, the species on record is Cavia porcellus. Nature of the assay: Selectivity for sigma 2 receptor over sigma 1 receptor in guinea pig brain membrane. Type of assay: cell membranes. The procedure, abridged:
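Selectivity is the ratio of sigma1 Ki to sigma2 Ki. Sigma1 Ki came from [3H](+)-pentazocine competition and sigma2 Ki from [3H]DTG competition with (+)-pentazocine mask, both in male guinea pig brain membranes.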

A short description of assay [1]: Displacement of [3H]DTG from sigma 2 receptor in guinea pig brain membrane. Type of assay: cell membranes, Cavia porcellus. The procedure, abridged:
(§1)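 Male guinea pig brain membranes (0.25 mg protein) were incubated with 3.0 nM [3H]DTG plus 200 nM (+)-pentazocine as sigma1 mask. Buffer was 50 mM Tris-HCl, pH 8.0, and incubation was 120 min at 25 °C. DTG (100 µM) defined nonspecific binding. Ten log-spaced test concentrations were used. Filters were PEI-soaked GF/B, read by scintillation counting. Ki given as mean ± SEM, n = 3–5.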
For orientation: In a radioligand displacement assay an active substance lowers the binding of a labelled ligand.

Assay [2] has as its target T1, Sigma non-opioid intracellular receptor 1 (Cavia porcellus, UniProt Q60492). The assay can be described thus: Displacement of [3H](+)-pentazocine from sigma 1 receptor in guinea pig brain membrane. Type of assay: cell membranes. The procedure, abridged:
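Male guinea pig brain membranes (0.25 mg protein) were incubated with 1.0 nM [3H](+)-pentazocine in 50 mM Tris-HCl (pH 7.4, 25 °C) for 150 min at 37°C. Haloperidol (1.0 µM) defined nonspecific binding. Ten log-spaced test concentrations were used, in water with 0.1% HOAc/1.0% EtOH. Bound radioactivity was collected on PEI-soaked GF/B filters and counted by scintillation.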

A short description of assay [3]: Displacement of [3H]DTG from sigma 2 receptor in guinea pig brain membrane at pH 8.0 at 25 degC. Type of assay: cell membranes, Cavia porcellus. The procedure, abridged:
as §1

For assay [4], the target named is T1, Sigma non-opioid intracellular receptor 1. The assay can be described thus: Displacement of [3H](+)-pentazocine from sigma 1 receptor in guinea pig brain membrane at pH 8.0 at 25 degC. Type of assay: cell membranes. The procedure, abridged: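 This alternative sigma1 regimen used guinea pig brain membranes with 3.0 nM [3H](+)-pentazocine in pH 8.0 buffer. Incubation was 120 min at 25 °C. Nonspecific binding was defined with 10 µM (+)-pentazocine. Bound ligand was separated by filtration and counted by scintillation.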

This note sets out measurements from ChEMBL document CHEMBL1139166, “Synthesis and in vitro evaluation of tetrahydroisoquinolinyl benzamides as ligands for sigma receptors” (Bioorg Med Chem Lett, 2007).

T1 sequence (Q60492 whole entry): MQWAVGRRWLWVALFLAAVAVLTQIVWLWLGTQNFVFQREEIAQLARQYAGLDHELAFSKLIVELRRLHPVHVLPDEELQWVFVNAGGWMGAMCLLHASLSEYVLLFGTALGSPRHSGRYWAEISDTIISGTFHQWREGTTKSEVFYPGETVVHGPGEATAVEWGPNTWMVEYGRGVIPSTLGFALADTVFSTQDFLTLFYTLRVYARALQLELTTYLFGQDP

As to `COc1cc(Br)cc(C(=O)NCCCCN2CCc3cc4c(cc3C2)OCCO4)c1OC`, the Ratio Ki in the assay filed under Cavia porcellus was 16. The Ki in assay [1] was 21.7 nM; in assay [2], 338 nM.
`COc1ccc(CCNCCCCNC(=O)c2cc(Br)cc(OC)c2OC)cc1OC`: in the assay filed under Cavia porcellus, the Ratio Ki was determined as 0.2. For the same molecule, the inhibition constant (Ki) in assay [1] was 4620 nM; in assay [2], 880 nM.
The corresponding values for `COc1cc(Br)cc(C(=O)NCCCCN2CCc3cc4c(cc3C2)OCO4)c1OC` are 4, 20.7 nM and 82.2 nM.
Turning to `COc1cc2c(cc1OC)CN(CCCCNC(=O)c1cc(Br)cc(OC)c1OC)CC2`, the affinity in assay [1], expressed as Ki, was 2.7 nM. Besides, the IC50 in assay [3] worked out at 3 nM; in assay [4], 1890 nM.
Consider `COc1cc(Br)cc(C(=O)NCCCCN2CCc3cc4c(cc3C2)OCCCO4)c1OC`, for which the Ratio Ki in the assay listed under Cavia porcellus amounted to 44. Further, the values for the inhibition constant (Ki) in assay [1] and in assay [2] were 32.6 nM and 1430 nM, respectively.

Usually Ki stands for the equilibrium dissociation constant of an inhibitor or competing ligand from its target. The IC50 is the concentration needed to halve the response being measured. Read a high IC50 as weaker potency.
